Source: PubChem BioAssay
hiPSC survival: hiPSC single-cell survival enhancement. ATPlite luminescence; 100% = ROCK inhibitor wells, 0% = DMSO. survival enhancement, % at 20 µM. 360,000 compounds, 0.044% hits; in the data active = survival enhancement above about 18%;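 note: cells exposed to compounds for 16 hours before the ATP read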
MT1-MMP act inh: MT1-MMP (human) activation inhibition. P50281. HT1080 RFP-PRO-GFP cells, GFP/RFP ratio fluorescence, overnight; percent of plate control window, DMSO zero. GFP/RFP ratio change, % at 20 µM. 360,000 compounds, 0.061% hits;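 active = GFP/RFP ratio change of at least 30% with cell ATP level not reduced by more than half and red fluorescence within 50% of control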
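Test system: HT1080 RFP-PRO-GFP cells; Benchmarks: DMSO and RFP-L50D-GFP cell wells; Timing: cells overnight before dosing, compound overnight, 37 °C, 5% CO2; Compound: one 20 µM compound dose with 1% DMSO; Read-out: GFP/RFP fluorescence ratio.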
SKN-1 inh: C. elegans SKN-1 inhibition. C. elegans VP596 Pgst-4::GFP/RFP ratio, acrylamide-induced, 24 h. inhibition, % at 21.8 µM. 360,000 compounds, 0.49% hits;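 active = interference check ratio from 0.5 to 1.5 plus GFP to RFP signal ratio inhibition reaching or exceeding a fixed threshold, cut at about 30% in these data, passing the limit was not always enough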
Ecoli rRNA inh: selective bacterial rRNA inhibition in E. coli; GFP signal change (wild-type ribosome), % (no concentration beside the values); E. coli WT GFP vs humanized-ribosome RFP mutants, fluorescence, 24 h; hits give low values; DMSO median 0, no signal -100; AID 720706; 350,000 compounds, 1.6% hits;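 active = significant combined selectivity score with lowered wild-type GFP, culture density cut under 30%, mutant RFP and density less affected; inactive = any of these conditions unmet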
Cneo AK release: causes C. neoformans cell lysis. adenylate kinase release luminescence, 4 h; normalised: neutral wells 0, clomiphene wells 100. lysis activity, % at 15 µM. 360,000 compounds, 0.2% hits. AID 651654;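 active = mean lysis activity across replicates of at least 80%, whatever share of replicates individually reach that level; inactive = mean lysis activity below 80%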
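Assay system: Cryptococcus neoformans yeast cells / Dosing: single-point compound dose / Timing: 4 h at 37 °C static, read 1 h later / Measured by: luminescence of released adenylate kinase using an AK detection reagent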
DAGLB inhibitor: blocks human DAGLB lipase activity | Q8NCG7 | HEK293T DAGLB membrane lysate, EnzChek fluorogenic substrate | inhibition, % at 5.17 µM | 340,000 compounds, 0.059% hits | AID 504411; in the data active = inhibition above about 34%;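 note: 0% = enzyme with vehicle and 100% = wells lacking enzyme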
Target sequence (Q8NCG7 whole entry, looked up): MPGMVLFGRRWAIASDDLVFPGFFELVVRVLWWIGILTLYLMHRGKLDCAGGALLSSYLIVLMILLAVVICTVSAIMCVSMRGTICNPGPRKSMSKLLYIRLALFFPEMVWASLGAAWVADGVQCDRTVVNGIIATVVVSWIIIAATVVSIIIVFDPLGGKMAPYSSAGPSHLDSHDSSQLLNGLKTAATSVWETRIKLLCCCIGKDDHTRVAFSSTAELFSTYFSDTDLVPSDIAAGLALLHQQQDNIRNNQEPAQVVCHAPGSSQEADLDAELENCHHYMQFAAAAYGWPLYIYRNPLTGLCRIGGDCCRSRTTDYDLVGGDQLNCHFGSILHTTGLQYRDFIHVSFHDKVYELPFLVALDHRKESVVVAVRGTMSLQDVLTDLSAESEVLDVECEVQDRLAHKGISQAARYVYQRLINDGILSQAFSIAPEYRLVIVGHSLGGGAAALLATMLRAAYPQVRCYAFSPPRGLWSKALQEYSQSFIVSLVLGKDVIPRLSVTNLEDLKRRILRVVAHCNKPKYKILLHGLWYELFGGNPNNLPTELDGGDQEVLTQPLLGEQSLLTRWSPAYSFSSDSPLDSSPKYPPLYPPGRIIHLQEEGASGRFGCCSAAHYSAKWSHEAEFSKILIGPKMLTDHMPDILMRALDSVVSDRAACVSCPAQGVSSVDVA
AID977621: growth inhibition of wild-type GFP E. coli, dose response, H69 mutant RFP, cherry-pick; shares compounds with Ecoli rRNA inh; E. coli wild-type GFP strain growth, fluorescence, 24 h; activity change, negative = inhibition at 50 µM; 1,900 tested, under 10 active; AID 977621;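 active = Wild-type ribosome reporter drop at least double the humanized mutant ribosome reporter drop, growth loss under a set limit; inconclusive = no clear call, values can overlap the other calls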;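 note: wild-type GFP and H69 mutant RFP strains grown together 50/50 in each well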
AID977628: E. coli growth inhibition, wild-type GFP versus h24 humanized RFP strain, dose response, h24 mutant RFP vs wild-type GFP, cherry-pick | 1,900 tested, under 10 active | E. coli WT GFP strain growth, fluorescence, 24 h | AID 977628 | activity change, negative = inhibition at 50 µM | shares compounds with Ecoli rRNA inh;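 active = compound lowering the normal-ribosome reporter at least twice as much as the humanized-ribosome reporter, growth loss under a set limit; inconclusive = no clear call, values can overlap the other calls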;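 note: wild-type GFP and h24 humanized RFP strains co-cultured 1 to 1 per well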
* hit, by the source's call; u = inconclusive; x = no result shown; ! = a repeat was not active. Only some compounds are listed: those with a hit (about 1.8% of all), similar ones and a draw of the others.

SMILES	hiPSC survival	MT1-MMP act inh	SKN-1 inh	Ecoli rRNA inh	Cneo AK release	DAGLB inhibitor	AID977621	AID977628
Cc1cc(NC(=O)CCCn2cc([N+](=O)[O-])cn2)n(Cc2ccc(F)cc2)n1	0	-2	3	-23*	x	-2	0.39	u
Clc1ccc2c(c1)C1CC2CCN1Cc1ccccc1 (stereo not drawn)	-2	4	-9	-4	1	-4	x	x
COc1ccccc1CNC(=O)C[C@@H]1CC[C@@H]2[C@H](COC[C@H](O)CN2Cc2cccc(-c3ccncc3)c2)O1	x	x	x	-4	-1	x	x	x
CCC(=O)N1[C@H](CO)[C@@H]2c3ccccc3N(C(=O)Nc3ccc(Cl)cc3)C[C@@H]21	x	x	x	-22*	-4	x	-13	x
COc1ccc(NC(=O)CSc2n[nH]c(-c3ccncc3)n2)c([N+](=O)[O-])c1	0	-2	7	-18*	1	0	u	-4.8
Cc1ccc(NC(=O)C2CCN(S(=O)(=O)c3ccc4c(c3)NC(=O)CO4)CC2)cc1	0	0	9	-18*	-1	1	x	-17
Nc1cccn2c(-c3ccc(Cl)cc3)cnc12	-1	-24	15	-6	x	-1	x	x
Cc1ccc(C2(O)C(=O)c3ccccc3C2=O)c(O)c1C	-1	1	9	-16	1	1	x	x
OCCN(Cc1ccccc1)Cc1ccc(F)c(F)c1	0	-3	6	-23*	x	-4	-11	-9.4
C[n+]1ccccc1/C=C/c1cc(Br)ccc1O	0	0	6	-21*	0	0	x	u
Cc1noc(C)c1NC(=O)Nc1cccc2c1O[C@H](CN(C)S(=O)(=O)c1ccccc1)[C@H](C)CN([C@@H](C)CO)C2=O	x	x	x	3	x	x	x	x
Cc1ccc(N=Nc2[nH]c3ccccc3c2O)cc1	-1	-18	5	12	-3	0	x	x
COc1ccc(-c2csc(N)n2)cc1F	-1	5	8	-17*	x	-1	-5.9	-3.1
CCCCCCC(=O)N1CCCC(c2nc(-c3cccc(OC)c3)no2)C1 (stereo not drawn)	0	-2	1	-31*	2	-13	-5.8	u
C[C@@H]1CN([C@H](C)CO)C(=O)c2cc(-c3cncnc3)cnc2O[C@H]1CN(C)C(=O)c1ccccc1F	x	x	x	0	0	x	x	x
C=CCn1c(C)cc(C(=O)COC(=O)CNC(=O)c2ccccc2)c1C	-1	-3	5	-24*	x	0	-7.8	x
O=C(C[C@H]1CC[C@@H]2[C@H](COC[C@@H](O)CN2S(=O)(=O)c2ccc(Oc3ccccc3)cc2)O1)Nc1ccccc1	x	x	x	-7	0	x	x	x
CN1C(=O)c2cc(NC(=O)c3cccc(F)c3)ccc2OC[C@H]2O[C@@H](CC(=O)NCC3CCCCC3)CC[C@@H]21	x	x	x	-25*!	-4	x	-8.6	-0.17
C[C@@H]1CN([C@@H](C)CO)C(=O)Cc2cc(NC(=O)Nc3ccc(C(F)(F)F)cc3)ccc2O[C@@H]1CN(C)Cc1ccc(Oc2ccccc2)cc1	x	x	x	6	2	x	x	x
CN(C)CC(=O)N[C@@H]1CC[C@H](CCNC(=O)C2CCCC2)O[C@@H]1CO	x	x	x	2	1	x	x	x
COc1ccc(/C=C(\C#N)C(=O)NCCc2ccccc2)cc1OCc1ccccc1	3	-7	-5	19	x	-7	x	x
Cc1ccccc1-c1nn[nH]n1	2	2	-14	x	1	0	x	x
O=C(Nc1ccccc1)N1C[C@@H]2[C@H](c3ccccc31)[C@@H](CO)N2C(=O)c1ccccc1F	x	x	x	3	-2	x	x	x
CC(=O)Oc1ccc(N(C(C)=O)S(=O)(=O)c2ccc(Cl)cc2)c2ccccc12	0	3	-10	-23*	-2	3	-13	u
CCc1ccc(S(=O)(=O)/N=C2\C=C(Nc3ccc(C(=O)O)cc3)C(=O)c3ccccc32)cc1	0	14	1	7	-1	11	x	x
SMILES	hiPSC survival	MT1-MMP act inh	SKN-1 inh	Ecoli rRNA inh	Cneo AK release	DAGLB inhibitor	AID977621	AID977628
O=C1OC[C@@H]2CCCN2C(=O)[C@@H](CC(=O)N(CCO)Cc2ccccc2)C/C=C\C[C@H]1Cc1ccc(F)cc1	7	-1	-11	-21*	0	-3	0.08	-6.7
COc1ccc(OC)c(-c2csc(NC(=O)C3COc4ccccc4O3)n2)c1 (stereo not drawn)	-1	-4	12	-23*	x	-13	-4.4	x
CC1CCCC(NC(=O)COC(=O)Cc2c[nH]c3ccccc23)C1C (stereo not drawn)	0	-2	-8	-29*	x	4	-14	-13
COC(=O)[C@H]1COC(c2ccc(OCCCO)cc2)=N1	x	x	x	x	-8	x	x	x
COc1ccc(-c2cc(C(=O)N3CCc4ccccc4C3)no2)cc1	1	-2	-4	-26*	-2	-3	-5	x
COCC(=O)N1[C@@H]2CN(C(=O)Nc3ccccc3F)c3ccccc3[C@@H]2[C@@H]1CO	x	x	x	-18*	-2	x	5.7	u
O=C(c1ccccc1)N(c1ccccc1)c1nccc2ccccc12	-2	1	9	-28*	1	-1	-5.5	x
NC(=O)NOCc1ccccc1	0	-4	7	25	x	-2	x	x
CCCOc1ccc(CC(=O)NNC(=S)Nc2ccccc2)cc1Br	1	-1	3	x	0	0	x	x
COc1ccc2c3c([nH]c2c1)[C@H](CO)N(S(C)(=O)=O)CC31CCN(C(=O)CN(C)C)CC1	x	x	x	5	x	x	x	x
COc1ccc(NC(=O)Nc2cccc3c2O[C@H](CN(C)S(=O)(=O)c2ccc(Cl)cc2)[C@@H](C)CN([C@H](C)CO)C3=O)cc1	x	x	x	-5	-1	x	x	u
O=c1[nH]nc(SCc2ccccc2)n1C1CC2C=CC1C2 (stereo not drawn)	-1	2	0	-35*	x	0	-23	u
CCOC(=O)C1NN=C(C(=O)c2ccccc2)C1c1ccc(OC)cc1 (stereo not drawn)	-1	3	-3	-25*	x	x	-9	-6.3
Clc1ccccc1Cn1nnc2c(NCCN3CCOCC3)ncnc21	-3	4	2	x	-1	2	x	x
